Active and inactive are the calls of the source. The calls are words filed in the database; no cut-off is given here.
Legend:
[1] = test system: Mus musculus; assay: CNS activity in po dosed mouse assessed as alteration of exploratory behaviour; type: functional; details: for minimal effective dose: Mus musculus, po, read-out: MED
How it was run: (§1)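 Mice in groups of five, dosed orally, placed in doughnut-shaped activity cages (six infrared photocells) 90 min post-dose. Beam breaks counted cumulatively at 30, 60, 90 and 120 min in cage ([…]) plus 120-min total. Counts compared with vehicle-injected controls. Compounds dissolved in acetone.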

[2] = test system: Rattus norvegicus; assay: CNS activity in po dosed septal-lesioned rat assessed as decrease in hyperreactivity behaviour; type: functional; details: for minimal effective dose: Rattus norvegicus, po, read-out: MED
How it was run: (§2)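 Septal-lesioned rats rated hyperreactive at score ≥11 used as their own controls; oral dosing. Reactivity rated at 30, 60, 120, 240, 300 min post-dose. P value = postdrug rating sum / predrug sum per period. E value = mean of ten 30-min periods over 300 min, interpolated, / predrug sum. Student's t test, p<0.01.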

[3] = test system: Rattus norvegicus; assay: CNS activity in po dosed rat assessed as protection against muricide; type: functional; details: for minimal effective dose: Rattus norvegicus, po, read-out: MED
How it was run: (§3)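 Rats with innate mouse-killing behaviour, control kill time under 5 s; three rats per dose, oral dosing, vehicle controls at equal injection volume. Muricide scored 15–360 min post-dose (0 = 0–59 s, 1 = 60–120 s, 2 = >120 s). Scores converted to percent protection versus vehicle; Student's t test for significance.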

[4] = test system: Mus musculus; assay: CNS activity in mouse assessed as alteration of exploratory behaviour at 20 mg/kg, po; type: functional, organism-based; parameters: dose 20 mg/kg; how it was run: as §1
[5] = test system: Rattus norvegicus; assay: CNS activity in rat assessed as protection against muricide at 10 mg/kg, po; type: functional, organism-based; parameters: dose 10 mg/kg; how it was run: as §3
[6] = test system: Rattus norvegicus; assay: CNS activity in septal-lesioned rat assessed as decrease in hyperreactivity behaviour at 10 mg/kg, po; type: functional, organism-based; parameters: dose 10 mg/kg; how it was run: as §2

Q: What does the source list for `CCCCCCC(C)(C)c1cc(O)c2c(c1)OC(C)(C)C1=C2CC(C)CC1` (racemic)?
A: minimal effective dose [1]: 0.62 mg/kg; minimal effective dose [2]: 1.25 mg/kg; MED [3]: 0.62 mg/kg

Q: With `CCCCCc1cc(S)c2c(c1)OC(C)(C)C1=C2CC(C)CC1` (racemic) as the compound, how does the Activity [4] read?
A: Its Activity is “inactive”.

Q: And the Activity [5]?
A: Its Activity is “inactive”.

Q: And the Activity [6]?
A: The Activity was “inactive”.

Q: How did the minimal effective dose [1] turn out when `CCCCCC(C)C(C)c1cc(N)c2c(c1)OC(C)(C)C1=C2CC(C)CC1` (racemic) was run?
A: Its minimal effective dose is 2.5 mg/kg.

Q: And the minimal effective dose [2]?
A: Its minimal effective dose is 10 mg/kg.

Q: And the minimal effective dose [3]?
A: Its minimal effective dose is 5 mg/kg.

Q: Which MED [1] does the source give for `CCCCCCC(C)(C)c1cc(N)c2c(c1)OC(C)(C)C1=C2CC(C)CC1` (stereo in doubt; d-10c) [listing 1 of 2 here] here?
A: Its MED is 10 mg/kg.

Q: What does the source list for `CCCCCc1cc2c(c(N(C)C)c1)C1=C(CCC(C)C1)C(C)(C)O2` (racemic)?
A: Activity [4]: inactive; Activity [5]: inactive; Activity [6]: inactive

Q: With `CCCCCCC(C)(C)c1cc(O)c2c(c1)OC(C)(C)C1=C2CC(C)CC1` (stereo in doubt; l-4c) as the compound, how does the MED [3] read?
A: Its MED is 1.25 mg/kg.

Q: With `CCCCCC(C)C(C)c1cc(NC(C)=O)c2c(c1)OC(C)(C)C1=C2CC(C)CC1` (racemic) as the compound, how does the Activity [4] read?
A: Its Activity is “inactive”.

Q: And the minimal effective dose [3]?
A: The minimal effective dose was 10 mg/kg.

Q: What about the Activity [6] of the same compound?
A: The Activity was “inactive”.

Q: `CCCCCC(C)C(C)c1cc2c(c(N(C)C)c1)C1=C(CCC(C)C1)C(C)(C)O2` (racemic) was tested. Which minimal effective dose [1] did it give?
A: The minimal effective dose was 20 mg/kg.

Q: What about the Activity [5] of the same compound?
A: The Activity was “inactive”.

Q: And the Activity [6]?
A: The Activity was “inactive”.

Q: With `CCCCCCC(C)(C)c1cc(N)c2c(c1)OC(C)(C)C1=C2CC(C)CC1` (racemic) [listing 1 of 2 here] as the compound, how does the Activity [6] read?
A: The Activity was “inactive”.

Q: How did the Activity [6] turn out when `CCCCCCC(C)(C)c1cc(N)c2c(c1)OC(C)(C)C1=C2CC(C)CC1` (stereo in doubt; l-10c) [listing 1 of 2 here] was run?
A: The Activity was “inactive”.

Q: With `CCCCCc1cc(NC(C)=O)c2c(c1)OC(C)(C)C1=C2CC(C)CC1` (racemic) as the compound, how does the Activity [4] read?
A: Its Activity is “inactive”.

Q: What about the Activity [5] of the same compound?
A: Its Activity is “inactive”.

Q: What about the Activity [6] of the same compound?
A: Its Activity is “inactive”.

Q: Which results are given for `CCCCCc1cc(O)c2c(c1)OC(C)(C)C1=C2CC(C)CC1` (racemic)?
A: Activity [4]: inactive; minimal effective dose [3]: 10 mg/kg; Activity [6]: inactive

Q: With `CCCCCCC(C)(C)c1cc(N)c2c(c1)OC(C)(C)C1=C2CC(C)CC1` (stereo in doubt; l-10c) [listing 2 of 2 here] as the compound, how does the MED [1] read?
A: Its MED is 5 mg/kg.

Q: What about the MED [3] of the same compound?
A: Its MED is 10 mg/kg.

Q: Which Activity [4] does the source give for `CCCCCc1cc(N)c2c(c1)OC(C)(C)C1=C2CC(C)CC1` (racemic) here?
A: Its Activity is “inactive”.

Q: And the Activity [5]?
A: Its Activity is “inactive”.

Q: What about the Activity [6] of the same compound?
A: Its Activity is “inactive”.

Q: For `CCCCCCC(C)(C)c1cc(O)c2c(c1)OC(C)(C)C1=C2CC(C)CC1` (stereo in doubt; d-4c), which MED [1] is on record?
A: Its MED is 0.31 mg/kg.

Q: What about the MED [2] of the same compound?
A: Its MED is 2.5 mg/kg.

Q: And the MED [3]?
A: Its MED is 5 mg/kg.

Q: What does the source list for `CCCCCC(C)C(C)c1cc(S)c2c(c1)OC(C)(C)C1=C2CC(C)CC1` (racemic)?
A: Activity [4]: inactive; Activity [5]: inactive; Activity [6]: inactive

Q: `CCCCCCC(C)(C)c1cc(N)c2c(c1)OC(C)(C)C1=C2CC(C)CC1` (stereo in doubt; d-10c) [listing 2 of 2 here] was tested. Which Activity [5] did it give?
A: The Activity was “inactive”.

Q: And the Activity [6]?
A: Its Activity is “inactive”.

Q: What does the source list for `CCCCCC(C)C(C)c1cc(O)c2c(c1)OC(C)(C)C1=C2CC(C)CC1` (racemic)?
A: minimal effective dose [1]: 0.62 mg/kg; minimal effective dose [2]: 5 mg/kg; minimal effective dose [3]: 2.5 mg/kg

Q: How did the minimal effective dose [1] turn out when `CCCCCCC(C)(C)c1cc(N)c2c(c1)OC(C)(C)C1=C2CC(C)CC1` (racemic) [listing 2 of 2 here] was run?
A: The minimal effective dose was 5 mg/kg.

Q: What about the minimal effective dose [3] of the same compound?
A: The minimal effective dose was 10 mg/kg.

Q: For `CCCCCCC(C)(C)c1cc(NS(C)(=O)=O)c2c(c1)OC(C)(C)C1=C2CC(C)CC1` (racemic), which minimal effective dose [1] is on record?
A: Its minimal effective dose is 20 mg/kg.

Q: And the Activity [5]?
A: Its Activity is “inactive”.

Q: What about the Activity [6] of the same compound?
A: Its Activity is “inactive”.

Q: Which minimal effective dose [1] does the source give for `CCCCCC(C)C(C)c1cc(NC)c2c(c1)OC(C)(C)C1=C2CC(C)CC1` (racemic) here?
A: The minimal effective dose was 20 mg/kg.

Q: And the Activity [5]?
A: Its Activity is “inactive”.

Q: And the Activity [6]?
A: Its Activity is “inactive”.

From ChEMBL document CHEMBL3244312, “Cannabinoids. 1. 1-Amino- and 1-mercapto-7,8,9,10-tetrahydro-6H-dibenzo [b,d]pyrans” (1977)
